According to paper PMC5508980 (Molecular nutrition & food research, 2017):
One block for each compound: values may come before it.

Experiments:
Assay type in all cases: biochemical
Class I HDAC = experiment: HDAC activity assay, class I substrate, bovine heart tissue lysate; details: 2 hours treatment
In short: (§1)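 Bovine heart lysate prepared in PBS pH 7.4 with 0.5% Triton X-100, 300 mM NaCl and protease/phosphatase inhibitors, then clarified; 30 µg protein/well in PBS. Test compound at semi-log increasing concentrations for 2 h, then class-specific AMC-acyl-lysine substrate (1 mM DMSO stock) for 2 h at 37 °C.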

recombinant HDAC1 = recombinant HDAC1 (Homo sapiens, UniProt Q13547); experiment: Recombinant HDAC activity assay
recombinant HDAC2 = recombinant HDAC2 (Homo sapiens, UniProt Q92769); experiment: Recombinant HDAC activity assay; details: 2 h, read-out: % HDAC activity, Class I HDACs, 2
recombinant HDAC3 = recombinant HDAC3 (Homo sapiens, UniProt O15379); experiment: Recombinant HDAC activity assay
recombinant HDAC8 = biological target: T1, recombinant HDAC8 (Homo sapiens, UniProt Q9BY41); experiment: Recombinant HDAC activity assay
T1 sequence (Q9BY41 1-377): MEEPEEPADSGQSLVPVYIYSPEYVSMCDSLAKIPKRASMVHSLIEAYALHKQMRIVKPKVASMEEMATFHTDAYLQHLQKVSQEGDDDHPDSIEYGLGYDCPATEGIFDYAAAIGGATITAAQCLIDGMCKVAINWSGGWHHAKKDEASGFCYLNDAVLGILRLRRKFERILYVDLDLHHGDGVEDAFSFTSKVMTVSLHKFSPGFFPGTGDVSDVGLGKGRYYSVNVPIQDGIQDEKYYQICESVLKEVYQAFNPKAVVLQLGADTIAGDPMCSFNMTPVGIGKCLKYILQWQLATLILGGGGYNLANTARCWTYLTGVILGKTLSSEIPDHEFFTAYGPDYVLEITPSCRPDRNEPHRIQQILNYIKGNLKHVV

recombinant HDAC7 = biological target: T2, recombinant HDAC7 (Homo sapiens, UniProt Q8WUI4); experiment: Recombinant HDAC activity assay; details: recombinant protein incubated with 50 µM compound, 2 hrs
T2 sequence (Q8WUI4 1-952): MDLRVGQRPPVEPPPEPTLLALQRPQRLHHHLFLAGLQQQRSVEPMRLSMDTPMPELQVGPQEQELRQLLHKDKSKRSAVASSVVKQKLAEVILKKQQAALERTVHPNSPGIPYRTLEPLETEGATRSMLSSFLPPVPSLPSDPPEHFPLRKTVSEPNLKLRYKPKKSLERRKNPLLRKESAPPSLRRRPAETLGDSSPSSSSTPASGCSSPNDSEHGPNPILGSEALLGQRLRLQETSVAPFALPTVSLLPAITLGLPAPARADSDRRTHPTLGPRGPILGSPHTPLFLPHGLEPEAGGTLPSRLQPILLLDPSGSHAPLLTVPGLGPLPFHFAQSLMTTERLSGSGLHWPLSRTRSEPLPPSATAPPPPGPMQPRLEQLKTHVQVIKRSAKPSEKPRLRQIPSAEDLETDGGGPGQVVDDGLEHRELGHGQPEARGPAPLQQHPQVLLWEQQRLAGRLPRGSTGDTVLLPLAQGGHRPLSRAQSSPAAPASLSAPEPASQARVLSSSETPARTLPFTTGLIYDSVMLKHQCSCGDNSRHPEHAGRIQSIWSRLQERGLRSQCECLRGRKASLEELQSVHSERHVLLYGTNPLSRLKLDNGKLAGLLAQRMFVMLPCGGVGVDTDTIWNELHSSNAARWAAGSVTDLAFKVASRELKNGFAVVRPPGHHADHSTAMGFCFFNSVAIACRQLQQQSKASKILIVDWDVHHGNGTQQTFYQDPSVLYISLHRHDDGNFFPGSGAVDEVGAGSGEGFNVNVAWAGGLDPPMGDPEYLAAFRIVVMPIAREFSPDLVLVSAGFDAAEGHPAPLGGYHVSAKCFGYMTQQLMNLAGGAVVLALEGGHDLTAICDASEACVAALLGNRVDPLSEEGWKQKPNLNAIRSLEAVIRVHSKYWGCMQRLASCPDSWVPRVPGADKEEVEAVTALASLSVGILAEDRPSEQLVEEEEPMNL

Class IIa HDAC = experiment: HDAC activity assay, class IIa substrate, bovine heart tissue lysate; details: 2 hours treatment
In short: as §1

recombinant HDAC4 = recombinant HDAC4 (Homo sapiens, UniProt P56524); experiment: Recombinant HDAC activity assay; details: recombinant protein incubated with 50 µM compound, 2 hrs
recombinant HDAC5 = recombinant HDAC5 (Homo sapiens, UniProt Q9UQL6); experiment: Recombinant HDAC activity assay; details: recombinant protein incubated with 50 µM compound, 2 hrs
recombinant HDAC9 = recombinant HDAC9 (Homo sapiens, UniProt Q9UKV0); experiment: Recombinant HDAC activity assay; details: recombinant protein incubated with 50 µM compound, 2 hrs
recombinant HDAC6 = biological target: T3, recombinant HDAC6 (Homo sapiens, UniProt Q9UBN7); experiment: Recombinant HDAC activity assay; details: recombinant protein incubated with 50 µM compound, 2 hrs
T3 sequence (Q9UBN7 1-1215): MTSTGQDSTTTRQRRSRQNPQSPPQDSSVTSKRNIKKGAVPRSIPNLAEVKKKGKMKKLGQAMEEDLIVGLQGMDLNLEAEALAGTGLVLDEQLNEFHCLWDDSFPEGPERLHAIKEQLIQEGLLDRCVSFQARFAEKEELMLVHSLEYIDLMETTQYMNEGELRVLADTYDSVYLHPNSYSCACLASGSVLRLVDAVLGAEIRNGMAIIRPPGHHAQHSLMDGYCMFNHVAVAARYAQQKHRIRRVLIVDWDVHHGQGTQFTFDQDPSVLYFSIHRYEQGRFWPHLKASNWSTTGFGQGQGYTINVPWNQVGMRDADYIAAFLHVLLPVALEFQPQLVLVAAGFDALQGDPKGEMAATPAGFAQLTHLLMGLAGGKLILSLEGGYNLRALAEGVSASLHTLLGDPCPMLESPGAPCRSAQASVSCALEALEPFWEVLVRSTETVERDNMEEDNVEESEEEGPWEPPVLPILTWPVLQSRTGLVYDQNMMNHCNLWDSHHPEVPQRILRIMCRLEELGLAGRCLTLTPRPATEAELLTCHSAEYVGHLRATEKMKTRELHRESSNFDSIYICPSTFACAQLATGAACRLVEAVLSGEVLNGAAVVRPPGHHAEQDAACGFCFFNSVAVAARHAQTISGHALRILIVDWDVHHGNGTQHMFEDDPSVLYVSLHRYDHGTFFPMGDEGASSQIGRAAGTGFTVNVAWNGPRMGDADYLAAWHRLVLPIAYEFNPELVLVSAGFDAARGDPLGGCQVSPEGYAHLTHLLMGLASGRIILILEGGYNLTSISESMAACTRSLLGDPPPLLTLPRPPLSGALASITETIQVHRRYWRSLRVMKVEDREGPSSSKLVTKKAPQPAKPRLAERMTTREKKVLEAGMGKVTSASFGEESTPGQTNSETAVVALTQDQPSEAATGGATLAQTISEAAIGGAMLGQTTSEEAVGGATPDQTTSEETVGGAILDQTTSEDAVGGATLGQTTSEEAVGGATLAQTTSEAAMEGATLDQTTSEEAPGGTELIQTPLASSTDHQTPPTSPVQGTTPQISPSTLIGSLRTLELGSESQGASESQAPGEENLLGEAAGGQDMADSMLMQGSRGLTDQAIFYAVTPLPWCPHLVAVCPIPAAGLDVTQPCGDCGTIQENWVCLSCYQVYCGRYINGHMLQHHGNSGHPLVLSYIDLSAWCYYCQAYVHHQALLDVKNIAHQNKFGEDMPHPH

recombinant HDAC10 = biological target: T4, recombinant HDAC10 (Homo sapiens, UniProt Q969S8); experiment: Recombinant HDAC activity assay; details: recombinant protein incubated with 50 µM compound, 2 hrs
T4 sequence (Q969S8 1-669): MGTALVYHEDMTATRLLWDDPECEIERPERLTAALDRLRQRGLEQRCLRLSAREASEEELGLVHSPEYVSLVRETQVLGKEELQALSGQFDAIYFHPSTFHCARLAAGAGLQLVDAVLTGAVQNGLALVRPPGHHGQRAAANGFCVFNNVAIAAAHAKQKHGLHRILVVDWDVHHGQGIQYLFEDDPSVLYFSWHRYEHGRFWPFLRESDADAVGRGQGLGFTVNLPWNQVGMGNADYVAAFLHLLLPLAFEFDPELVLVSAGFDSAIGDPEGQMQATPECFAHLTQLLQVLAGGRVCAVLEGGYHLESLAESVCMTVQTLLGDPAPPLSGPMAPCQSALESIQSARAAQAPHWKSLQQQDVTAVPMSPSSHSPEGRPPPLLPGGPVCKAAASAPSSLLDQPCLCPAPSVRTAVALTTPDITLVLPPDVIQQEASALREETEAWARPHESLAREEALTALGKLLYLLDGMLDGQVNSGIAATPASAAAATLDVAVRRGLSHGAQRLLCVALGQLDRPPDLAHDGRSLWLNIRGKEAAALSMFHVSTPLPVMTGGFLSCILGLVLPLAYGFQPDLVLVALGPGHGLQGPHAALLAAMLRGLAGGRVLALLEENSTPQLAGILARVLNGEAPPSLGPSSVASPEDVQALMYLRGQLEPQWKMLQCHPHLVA

Class IIb HDAC = experiment: HDAC activity assay, class IIb substrate, bovine heart tissue lysate; details: 2 hours treatment
In short: as §1

[1] = recombinant protein incubated with 50 µM compound, 2 hrs

Sequence of recombinant HDAC1 (Q13547 whole entry): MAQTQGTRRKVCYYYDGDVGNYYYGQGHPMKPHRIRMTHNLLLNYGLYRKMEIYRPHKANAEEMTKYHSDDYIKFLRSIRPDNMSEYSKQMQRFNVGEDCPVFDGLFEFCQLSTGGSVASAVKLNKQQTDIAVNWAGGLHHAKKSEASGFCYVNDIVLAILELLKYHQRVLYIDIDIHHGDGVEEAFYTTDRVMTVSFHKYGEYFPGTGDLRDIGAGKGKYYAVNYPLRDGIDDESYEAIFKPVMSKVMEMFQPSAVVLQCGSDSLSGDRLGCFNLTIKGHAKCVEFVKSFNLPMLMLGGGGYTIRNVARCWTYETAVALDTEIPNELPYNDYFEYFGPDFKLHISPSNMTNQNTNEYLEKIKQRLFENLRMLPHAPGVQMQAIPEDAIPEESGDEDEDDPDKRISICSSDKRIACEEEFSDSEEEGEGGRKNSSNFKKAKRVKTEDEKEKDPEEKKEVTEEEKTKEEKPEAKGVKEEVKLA
Sequence of recombinant HDAC3 (O15379 whole entry): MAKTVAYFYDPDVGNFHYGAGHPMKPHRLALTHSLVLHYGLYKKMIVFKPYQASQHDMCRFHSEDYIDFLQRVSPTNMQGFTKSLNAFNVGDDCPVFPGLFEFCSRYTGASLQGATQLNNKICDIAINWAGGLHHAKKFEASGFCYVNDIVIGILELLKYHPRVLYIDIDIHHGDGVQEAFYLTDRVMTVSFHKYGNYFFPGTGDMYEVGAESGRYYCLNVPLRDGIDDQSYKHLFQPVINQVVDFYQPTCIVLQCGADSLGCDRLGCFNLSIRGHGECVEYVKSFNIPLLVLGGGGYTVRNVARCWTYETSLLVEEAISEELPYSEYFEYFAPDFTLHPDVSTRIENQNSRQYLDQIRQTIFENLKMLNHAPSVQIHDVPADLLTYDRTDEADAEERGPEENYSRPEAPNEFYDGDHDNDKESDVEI
Sequence of recombinant HDAC3 (Q9Y618 395-489 partner limits assumed): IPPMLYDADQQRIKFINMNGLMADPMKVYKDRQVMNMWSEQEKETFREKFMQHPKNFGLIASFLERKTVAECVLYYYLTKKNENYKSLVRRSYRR
Sequence of recombinant HDAC9 (Q9UKV0 whole entry): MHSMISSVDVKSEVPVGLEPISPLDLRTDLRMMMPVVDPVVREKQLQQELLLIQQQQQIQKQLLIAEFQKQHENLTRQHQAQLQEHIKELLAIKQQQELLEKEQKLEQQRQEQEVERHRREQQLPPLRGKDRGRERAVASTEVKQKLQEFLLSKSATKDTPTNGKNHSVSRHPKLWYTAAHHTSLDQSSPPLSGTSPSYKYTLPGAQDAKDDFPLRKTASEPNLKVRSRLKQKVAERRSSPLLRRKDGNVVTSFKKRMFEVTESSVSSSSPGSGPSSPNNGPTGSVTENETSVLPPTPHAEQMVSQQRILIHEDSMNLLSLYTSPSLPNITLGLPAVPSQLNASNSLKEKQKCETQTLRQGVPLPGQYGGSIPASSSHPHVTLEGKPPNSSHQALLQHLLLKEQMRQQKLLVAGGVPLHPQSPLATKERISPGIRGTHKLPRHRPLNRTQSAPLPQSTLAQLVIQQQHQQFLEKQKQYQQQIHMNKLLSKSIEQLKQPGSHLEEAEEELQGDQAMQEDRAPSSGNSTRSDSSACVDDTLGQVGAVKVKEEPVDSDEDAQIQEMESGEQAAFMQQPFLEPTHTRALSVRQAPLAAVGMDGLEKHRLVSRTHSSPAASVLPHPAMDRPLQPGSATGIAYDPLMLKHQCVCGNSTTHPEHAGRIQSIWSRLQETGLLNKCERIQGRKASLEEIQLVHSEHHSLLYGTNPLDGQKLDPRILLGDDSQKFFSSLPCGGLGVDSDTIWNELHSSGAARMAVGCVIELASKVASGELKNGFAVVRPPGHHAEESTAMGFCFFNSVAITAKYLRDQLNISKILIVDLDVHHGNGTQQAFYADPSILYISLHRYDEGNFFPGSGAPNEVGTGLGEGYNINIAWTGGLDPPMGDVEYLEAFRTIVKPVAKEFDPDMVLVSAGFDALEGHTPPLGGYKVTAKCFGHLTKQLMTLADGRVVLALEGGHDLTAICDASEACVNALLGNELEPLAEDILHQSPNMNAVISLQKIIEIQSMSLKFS
Sequence of recombinant HDAC4 (P56524 whole entry): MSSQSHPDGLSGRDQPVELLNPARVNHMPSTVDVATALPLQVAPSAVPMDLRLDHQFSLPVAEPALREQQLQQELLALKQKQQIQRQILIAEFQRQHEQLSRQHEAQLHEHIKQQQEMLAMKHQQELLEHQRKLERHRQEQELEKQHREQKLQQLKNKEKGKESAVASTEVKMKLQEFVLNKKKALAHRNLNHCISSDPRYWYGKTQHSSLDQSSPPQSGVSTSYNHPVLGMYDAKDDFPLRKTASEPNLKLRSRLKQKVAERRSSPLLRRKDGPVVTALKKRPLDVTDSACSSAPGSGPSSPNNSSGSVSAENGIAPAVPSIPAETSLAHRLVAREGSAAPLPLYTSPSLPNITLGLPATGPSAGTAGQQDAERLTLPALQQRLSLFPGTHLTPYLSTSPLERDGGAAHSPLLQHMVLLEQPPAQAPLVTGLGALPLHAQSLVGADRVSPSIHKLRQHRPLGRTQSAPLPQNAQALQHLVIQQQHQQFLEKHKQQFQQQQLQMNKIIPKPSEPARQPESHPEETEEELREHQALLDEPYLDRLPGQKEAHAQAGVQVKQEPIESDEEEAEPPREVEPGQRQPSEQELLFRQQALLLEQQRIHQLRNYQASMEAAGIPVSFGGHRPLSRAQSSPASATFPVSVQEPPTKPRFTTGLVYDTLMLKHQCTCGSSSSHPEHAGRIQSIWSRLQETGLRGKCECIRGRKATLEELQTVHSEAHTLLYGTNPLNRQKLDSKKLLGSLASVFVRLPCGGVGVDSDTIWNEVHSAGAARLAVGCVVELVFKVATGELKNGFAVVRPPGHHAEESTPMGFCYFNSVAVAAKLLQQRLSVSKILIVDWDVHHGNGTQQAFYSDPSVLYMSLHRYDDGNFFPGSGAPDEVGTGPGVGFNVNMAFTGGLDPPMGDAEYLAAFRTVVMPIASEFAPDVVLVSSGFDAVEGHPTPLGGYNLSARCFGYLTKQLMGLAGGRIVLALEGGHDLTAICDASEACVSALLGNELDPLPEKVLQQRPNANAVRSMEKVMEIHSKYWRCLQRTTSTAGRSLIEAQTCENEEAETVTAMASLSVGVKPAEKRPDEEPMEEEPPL
Sequence of recombinant HDAC2 (Q92769 whole entry): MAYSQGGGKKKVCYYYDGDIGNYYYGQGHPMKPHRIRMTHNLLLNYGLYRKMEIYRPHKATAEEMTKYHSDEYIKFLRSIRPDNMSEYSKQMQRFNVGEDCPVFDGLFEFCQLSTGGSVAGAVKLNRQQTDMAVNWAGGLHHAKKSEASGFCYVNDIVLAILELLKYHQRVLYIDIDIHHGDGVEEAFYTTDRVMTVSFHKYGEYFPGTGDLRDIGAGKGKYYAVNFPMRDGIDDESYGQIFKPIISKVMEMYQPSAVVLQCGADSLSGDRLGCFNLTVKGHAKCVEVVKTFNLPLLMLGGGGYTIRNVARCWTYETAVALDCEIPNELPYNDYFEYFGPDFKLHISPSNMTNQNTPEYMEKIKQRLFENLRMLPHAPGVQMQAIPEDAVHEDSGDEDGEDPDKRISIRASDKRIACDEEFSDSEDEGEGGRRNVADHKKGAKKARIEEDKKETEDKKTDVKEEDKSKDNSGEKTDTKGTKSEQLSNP
Sequence of recombinant HDAC5 (Q9UQL6 whole entry): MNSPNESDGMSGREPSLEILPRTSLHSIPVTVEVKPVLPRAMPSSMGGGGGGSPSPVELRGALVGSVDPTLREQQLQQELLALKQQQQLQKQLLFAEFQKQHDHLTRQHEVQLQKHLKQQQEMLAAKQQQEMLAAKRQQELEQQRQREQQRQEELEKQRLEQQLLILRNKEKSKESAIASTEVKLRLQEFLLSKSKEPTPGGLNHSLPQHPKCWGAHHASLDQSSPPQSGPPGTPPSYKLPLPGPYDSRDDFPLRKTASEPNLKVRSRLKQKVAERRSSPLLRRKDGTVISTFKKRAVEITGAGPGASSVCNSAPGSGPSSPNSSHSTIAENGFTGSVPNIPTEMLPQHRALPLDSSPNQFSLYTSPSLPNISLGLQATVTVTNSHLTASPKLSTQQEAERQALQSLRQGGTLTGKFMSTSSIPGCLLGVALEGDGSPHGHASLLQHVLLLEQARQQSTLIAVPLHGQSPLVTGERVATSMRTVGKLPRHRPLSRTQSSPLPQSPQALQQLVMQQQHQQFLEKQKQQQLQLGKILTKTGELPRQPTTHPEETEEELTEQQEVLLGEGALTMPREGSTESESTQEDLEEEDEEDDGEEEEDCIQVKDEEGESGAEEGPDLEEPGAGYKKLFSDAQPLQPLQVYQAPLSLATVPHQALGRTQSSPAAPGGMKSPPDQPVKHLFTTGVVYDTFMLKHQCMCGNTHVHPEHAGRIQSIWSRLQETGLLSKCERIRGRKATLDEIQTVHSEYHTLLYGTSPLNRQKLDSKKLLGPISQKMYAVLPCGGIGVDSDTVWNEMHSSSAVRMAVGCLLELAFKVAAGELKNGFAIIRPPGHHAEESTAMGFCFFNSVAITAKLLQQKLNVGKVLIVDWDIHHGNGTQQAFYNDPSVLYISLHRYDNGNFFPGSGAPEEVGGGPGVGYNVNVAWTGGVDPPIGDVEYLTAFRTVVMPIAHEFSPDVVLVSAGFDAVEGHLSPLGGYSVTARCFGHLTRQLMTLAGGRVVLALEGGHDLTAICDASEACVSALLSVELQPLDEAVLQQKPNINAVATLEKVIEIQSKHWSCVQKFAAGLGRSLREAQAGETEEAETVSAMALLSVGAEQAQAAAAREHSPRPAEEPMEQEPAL

Compound: Nc1ccccc1NC(=O)c1ccc(CNc2nccc(-c3cccnc3)n2)cc1 [MGCD, MGCD0103, reference compound]
- class I HDAC activity, effect in words (Class I HDAC): only inhibited class I HDAC activity

- remaining activity at 50 µM (recombinant HDAC1; 2 h, read-out: % HDAC activity, Class I HDACs, 1): 76.4%
- remaining activity at 50 µM (recombinant HDAC2): 90.4%
- remaining activity at 50 µM (recombinant HDAC3; 2 h, read-out: % HDAC activity, Class I HDACs, 3): 72.7%
- remaining activity at 50 µM (recombinant HDAC8; 2 h, read-out: % HDAC activity, Class I HDACs, 8): 76.5%
- % HDAC activity, Class IIa HDACs, 7 (recombinant HDAC7): -
Compound: O=c1cc(-c2ccc(O)cc2)oc2cc(O)cc(O)c12 [Apigenin]
- class I HDAC activity, effect in words (Class I HDAC): only inhibit class I HDAC activity

Compound: DPAH
- class IIa HDAC activity, effect in words (Class IIa HDAC): only inhibited class IIa HDAC activity

Compound: Myricitrin
- % HDAC activity, Class I HDACs, 1 (recombinant HDAC1; [1]): 75.1%
- % HDAC activity, Class I HDACs, 3 (recombinant HDAC3; [1]): 67.7%
- % HDAC activity, Class I HDACs, 8 (recombinant HDAC8; [1]): 65.4%
- % HDAC activity, Class IIa HDACs, 4 (recombinant HDAC4): 93.5%
- % HDAC activity, Class IIa HDACs, 5 (recombinant HDAC5): 68.3%
- % HDAC activity, Class IIa HDACs, 7 (recombinant HDAC7): -
- % HDAC activity, Class IIa HDACs, 9 (recombinant HDAC9): 69.3%
- % HDAC activity, Class IIb HDACs, 6 (recombinant HDAC6): 87.2%
- % HDAC activity, Class IIb HDACs, 10 (recombinant HDAC10): 67.0%

Compound: CN1CCc2c(c3ccccc3n2Cc2ccc(C(=O)NO)cc2)C1 [TubA, Tubastatin A, reference compound]
- class IIb HDAC activity, effect in words (Class IIb HDAC): only inhibited class IIb HDAC activity
